The results in this text go back to ChEMBL document CHEMBL4033790, “Design and Synthesis of Novel Deuterated Ligands Functionally Selective for the γ-Aminobutyric Acid Type A Receptor (GABAAR) α6 Subtype with Improved Metabolic Stability and Enhanced Bioavailability” (J Med Chem, 2018).

For orientation: Tmax means the time from dosing to the highest level. Usually Cmax stands for the peak of the concentration-time curve. As a reminder, the Kp is tissue or fluid exposure divided by exposure in the circulation. In general, AUC(0-t) refers to exposure summed from dosing to a finite time, without extrapolation to infinity.

The nature of series [1]: Drug level in human liver microsomes treated with 8-Chloro-2-(3-methoxy-d3-phenyl)-2,5-dihydro-3H-pyrazolo[4,3-c]quinolin-3-one after 60 mins by LC-MS analysis. It counts as ADME. The note with it: 1 h.
Series [2] can be described thus: Drug level in mouse liver microsomes treated with 8-Chloro-2-(3-methoxy-d3-phenyl)-2,5-dihydro-3H-pyrazolo[4,3-c]quinolin-3-one after 60 mins by LC-MS analysis. It counts as ADME. Particulars: 1 h; call rule not given here. For orientation: Microsomes from liver hold many membrane-bound enzymes, among them those of drug oxidation.
Series [3] can be described thus: Tmax in Wistar rat brain at 10 mg/kg, ip administered as single dose by HPLC-MS/MS analysis. It counts as ADME, organism-based. In a few lines:
(§1)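 Male Wistar rats (250–350 g) received a single i.p. dose of 10 mg/kg as a 5 mg/ml suspension in 85% water, 14% propylene glycol and 1% Tween 80. Three rats per time point were sacrificed at 5, 20, 60, 180 and 720 min for plasma and brain. Samples were cleaned up by solid-phase extraction and quantified by HPLC-MS/MS.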

For a further series, the system named is HEK-293T. Briefly: Cytotoxicity against HEK293T cells assessed as reduction in cell viability up to 400 uM after 48 hrs by CellTiter-Glo assay. The note with it: human. It is filed as cell-based. In a few lines:
(§2)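 HEK293T and HepG2 cells grown in high-glucose DMEM with non-essential amino acids, 10 mM HEPES, penicillin/streptomycin and 10% heat-inactivated FBS. Cells were harvested with trypsin and plated; compound was pin-transferred 3 h later. Incubation was 48 h, then CellTiter-Glo luminescence was read. Controls were DMSO (negative) and a cytotoxic aminoketone (positive). Quadruplicates, three independent runs, normalized to controls, nonlinear regression.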
On the technique in general: In ATP-based viability assays light output follows the ATP content of the culture.

The subject of series [4] is Rattus norvegicus. Briefly: Toxicity in Wistar rat assessed as closed arm entries at 10 mg/kg, ip administered for 45 mins measured for 5 min by elevated plus maze apparatus method (reference value: 3.63 +/- 0.42). It counts as organism-based. Particulars: in vivo.
Series [5] can be described thus: Tmax in Wistar rat plasma at 10 mg/kg, ip administered as single dose by HPLC-MS/MS analysis. It is filed as ADME, organism-based. The essentials: as §1
The nature of series [6]: Terminal elimination half-life in Wistar rat plasma at 10 mg/kg, ip administered as single dose by HPLC-MS/MS analysis. It counts as ADME, organism-based. Particulars: read-out: beta t1/2 (converted). The essentials:
as §1

Series [7] deals with Voltage-gated inwardly rectifying potassium channel KCNH2 (Homo sapiens, UniProt Q12809). Briefly: Displacement of [3H]-dofetilide from human ERG expressed in HEK cell membranes at >10 uM after 60 to 90 mins by scintillation counting.
Series [8] is described as follows: Cmax in Wistar rat brain at 10 mg/kg, ip administered as single dose measured at 5 to 720 mins post dose by HPLC-MS/MS analysis. It is filed as ADME, organism-based. The arrangement: dose 10 mg/kg, route intraperitoneal. The essentials:
(§3)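 Male Wistar rats (250-350 g) given a single 10 mg/kg i.p. dose of a 5 mg/ml suspension in 85% distilled water, 14% propylene glycol, 1% Tween 80. Three rats per time point (5, 20, 60, 180, 720 min). Blood and brain were collected after sacrifice. Drug was recovered by solid phase extraction and quantified by HPLC-MS/MS.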

A short description of series [9]: Cmax in Wistar rat plasma at 10 mg/kg, ip administered as single dose measured at 5 to 720 mins post dose by HPLC-MS/MS analysis. It is filed as ADME, organism-based. Set-up: dose 10 mg/kg, route intraperitoneal. In a few lines: as §3
Series [10] concerns Rattus norvegicus. Briefly: Toxicity in Wistar rat assessed as average swim speed at 10 mg/kg, ip administered for 45 mins by cued water-maze apparatus method (reference value: 0.21 +/- 0.01 meter/s). It is filed as organism-based. Particulars: in vivo, 0.75 h.
A short description of series [11]: Ratio of brain AUC (0 to t) to plasma AUC (0 to t), Kp of the compound in Wistar rat at 10 mg/kg, ip administered as single dose by HPLC-MS/MS analysis. It counts as ADME, organism-based.
The test system of series [12] is Rattus norvegicus. The experiment in a line: Toxicity in Wistar rat assessed as total distance traveled at 10 mg/kg, ip administered for 45 mins measured for 5 min by elevated plus maze method (reference value: 6.71 +/- 0.56 meter). It is filed as organism-based. The note with it: in vivo.
Series [13] deals with Rattus norvegicus. The experiment in a line: Toxicity in Wistar rat assessed as total distance traveled at 10 mg/kg, ip administered for 45 mins by cued water-maze method (reference value: 8.04 +/- 1.16 meter). Particulars: in vivo, 0.75 h. It counts as organism-based.
Another series deals with Brain. Briefly: AUC (0 to 12 hrs) in Wistar rat brain at 10 mg/kg, ip administered as single dose by HPLC-MS/MS analysis. It is filed as ADME, organism-based. Set-up: dose 10 mg/kg, time < 12 hr, route intraperitoneal. Particulars: in vivo.
Series [14] deals with Rattus norvegicus. Briefly: Hyperlocomotor activity in Wistar rat assessed as total distance travelled at 10 mg/kg, ip after 60 mins. It is filed as ADME, organism-based. Particulars: in vivo, 1 h.
The nature of series [15]: AUC (0 to 12 hrs) in Wistar rat plasma at 10 mg/kg, ip administered as single dose by HPLC-MS/MS analysis. It is filed as ADME, organism-based. Set-up: time < 12 hr, dose 10 mg/kg, route intraperitoneal.
In series [16] the test system is Rattus norvegicus. The experiment in a line: Toxicity in Wistar rat assessed as open arm entries at 10 mg/kg, ip administered for 45 mins measured for 5 min by elevated plus maze apparatus method (reference value: 23.07 +/- 5.47%). It is filed as organism-based. The note with it: in vivo.
Series [17] relates to Rattus norvegicus. The experiment in a line: Toxicity in Wistar rat assessed as peripheral ring distance at 10 mg/kg, ip administered for 45 mins by cued water-maze method (reference value: 67.44 +/- 4.60%). It counts as organism-based. Particulars: in vivo, 0.75 h.
For a further series, the system named is HepG2. The experiment in a line: Cytotoxicity against human HepG2 cells assessed as reduction in cell viability up to 400 uM after 48 hrs by CellTiter-Glo assay. Particulars: hepg2, 48 h. It counts as cell-based. In a few lines:
as §2

A short description of series [18]: Metabolic stability in human liver microsomes assessed as parent compound remaining at 10 uM after 60 mins by LC-MS analysis. It is filed as ADME, microsome. Particulars: read-out: Stability. The essentials:
(§4)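 The 60 min samples of the microsomal incubation (10 μM compound, human or mouse liver microsomes at 0.5 mg/mL, NADPH regenerating system, 37 °C) were analysed by LC-MS. Detection used SIM mode with dual ESI/APCI ionization, calibrated to the retention times and masses of the parent and its O-demethylated metabolites. Peak intensities were measured.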

The nature of series [19]: Metabolic stability in mouse liver microsomes assessed as parent compound remaining at 10 uM after 60 mins by LC-MS analysis. It counts as ADME, microsome. The note with it: read-out: Stability. In a few lines: as §4
The test system of series [20] is Rattus norvegicus. The experiment in a line: Toxicity in Wistar rat assessed as grip strength by measuring peak force of pull necessary to overcome strength of animal's grip at 10 mg/kg, ip (reference value: 2.79 +/- 0.16 kg/kg). The note with it: in vivo. It is filed as organism-based.
Series [21] is described as follows: Terminal elimination half-life in Wistar rat brain at 10 mg/kg, ip administered as single dose by HPLC-MS/MS analysis. Particulars: read-out: beta t1/2 (converted). It counts as ADME, organism-based. In a few lines:
as §1

For a further series, the system named is Mus musculus. Briefly: Neurotoxicity in Swiss Webster mouse assessed as induction of motor impairment at 60 mg/kg administered via oral gavage measured after 10 to 60 mins by rotarod method. It is filed as toxicity, organism-based. Particulars: in vivo.
The subject of a further series is Liver. The experiment in a line: Half life in mouse liver microsomes at 10 uM by LC-MS/MS analysis. It is filed as ADME, microsome. The essentials:
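Compound at 10 μM final was preincubated 5 min at 37 °C with NADPH regenerating system in phosphate buffer, pH 7.4. Human or mouse liver microsomes (0.5 mg/mL protein) were added to start the reaction. Samples were taken at 0 (no microsomes) and 10–60 min and measured by LC-MS/MS against an internal standard. Half-life = 0.693/k, with k the slope of ln peak-area ratio versus time. Three experiments, each in duplicate.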

Chain of Voltage-gated inwardly rectifying potassium channel KCNH2 (Q12809 whole entry): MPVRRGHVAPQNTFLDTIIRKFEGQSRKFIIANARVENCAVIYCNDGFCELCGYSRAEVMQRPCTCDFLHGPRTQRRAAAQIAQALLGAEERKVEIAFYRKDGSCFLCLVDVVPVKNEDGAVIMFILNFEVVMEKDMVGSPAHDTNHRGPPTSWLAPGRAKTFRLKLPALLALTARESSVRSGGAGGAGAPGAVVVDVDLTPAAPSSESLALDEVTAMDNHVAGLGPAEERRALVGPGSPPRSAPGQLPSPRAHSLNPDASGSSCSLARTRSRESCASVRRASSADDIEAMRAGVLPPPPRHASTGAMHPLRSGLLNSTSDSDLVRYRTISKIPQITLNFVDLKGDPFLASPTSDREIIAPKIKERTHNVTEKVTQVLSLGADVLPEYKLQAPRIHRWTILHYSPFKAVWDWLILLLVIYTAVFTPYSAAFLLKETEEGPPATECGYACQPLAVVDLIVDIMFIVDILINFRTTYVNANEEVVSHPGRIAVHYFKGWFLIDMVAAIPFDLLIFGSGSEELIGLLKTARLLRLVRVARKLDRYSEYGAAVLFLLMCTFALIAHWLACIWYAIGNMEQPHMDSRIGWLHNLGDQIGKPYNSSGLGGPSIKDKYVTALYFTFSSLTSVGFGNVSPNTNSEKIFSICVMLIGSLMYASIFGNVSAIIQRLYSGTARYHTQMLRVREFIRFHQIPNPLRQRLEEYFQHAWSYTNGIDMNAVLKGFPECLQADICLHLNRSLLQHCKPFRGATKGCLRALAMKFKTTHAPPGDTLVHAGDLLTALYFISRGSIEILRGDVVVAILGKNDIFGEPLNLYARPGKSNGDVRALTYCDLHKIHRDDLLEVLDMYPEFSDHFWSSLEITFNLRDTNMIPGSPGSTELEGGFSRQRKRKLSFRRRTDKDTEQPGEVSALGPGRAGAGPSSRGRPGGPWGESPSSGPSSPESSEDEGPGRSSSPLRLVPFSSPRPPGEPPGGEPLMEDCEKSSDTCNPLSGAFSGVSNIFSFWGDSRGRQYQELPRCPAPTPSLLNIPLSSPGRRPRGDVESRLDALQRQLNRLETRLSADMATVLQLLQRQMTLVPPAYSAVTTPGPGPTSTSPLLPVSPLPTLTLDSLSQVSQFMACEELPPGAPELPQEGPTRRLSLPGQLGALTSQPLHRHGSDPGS

Regarding `O=c1c2c[nH]c3ccc(Cl)cc3c-2nn1-c1cccc(O)c1`, the Drug metabolism entry in series [1] and in series [2] was “Metabolite_Detected” each time.

Take `[2H]C([2H])([2H])Oc1ccccc1-n1nc2c3cc(Cl)ccc3[nH]cc-2c1=O`: the Tmax in series [3] and in [5] was 0.78 h throughout. Also, the Activity entry with HEK-293T is given as “Non-Toxic”; in the series on Rattus norvegicus [4], 3.5; with Rattus norvegicus [10], 0.22 meter/s; with Rattus norvegicus [12], 6.14 m; in the series on Rattus norvegicus [13], 9.93 m; with Rattus norvegicus [14], “Non-Toxic”. Further, the Activity in the series on Rattus norvegicus [16] is recorded as 20.6%; with Rattus norvegicus [17] it was 69.34%; in the series on HepG2 it was “Non-Toxic”; in the series with Rattus norvegicus [20], 2.66 kg/kg; with Mus musculus, “Non-Toxic”. In addition, the figures for the half-life in series [6] and in series [21] were 3.66 h and 5.54 h, respectively. Besides, the “inhibition (INH)” value in series [7] is given as “Not Active”. Also, the peak concentration (Cmax) in [8] is 65.6 ng/g; in series [9] it was 0.434 µg/mL. For the same molecule, the Kp in [11] was found to be 0.15. The same molecule had an AUC in the series on Brain of 269.03 ng·h/g. Moreover, the area under the curve AUC(0-t) at 12 h in series [15] amounted to 1.8 µg·h/mL. Besides, the remaining at 1 h, 10 µM is 94.8% in series [18] and 94.9% in [19]. In the series on Liver, the t1/2 is 16.6 h.
